Shown are actives, neighbours in structure and some others; about 3.7% of the full set was active somewhere.
Kir21 inh: inhibitors of mouse Kir2.1 inward-rectifier potassium channel; B-score at 10 µM; AID 1672, 2009; 310,000 compounds, 0.85% hits; HEK293-Kir2.1, FluxOR thallium flux fluorescence; hits give low values; Inward rectifier potassium channel 2 (Mus musculus), P35561;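 active means fluorescence ratio B-score at or below minus 3 SD of library scores, with starting-brightness B-score within 2 SD, cut at about -4.2 in these data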;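 further: channel flux triggered by added potassium and thallium sulfate stimulus; B-score of peak minus minimum fluorescence over baseline after thallium stimulus; more negative B-score means stronger Kir2.1 block with less thallium influx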
KCNK9 block: KCNK9 potassium channel inhibitors, primary screen, HEK293 cells, thallium flux. FluxOR thallium flux fluorescence; hits give low values. 310,000 compounds, 1.2% hits. B-score at 10 µM. Potassium channel subfamily K member 9 (Homo sapiens), Q9NPC2. AID 488922, 2010;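 active means ratio B-score over 3 SD below the library mean, with starting fluorescence within 5 SD of its mean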;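 further: negative B-score means less thallium flux so channel inhibition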
Target sequence (Q9NPC2 whole entry, looked up): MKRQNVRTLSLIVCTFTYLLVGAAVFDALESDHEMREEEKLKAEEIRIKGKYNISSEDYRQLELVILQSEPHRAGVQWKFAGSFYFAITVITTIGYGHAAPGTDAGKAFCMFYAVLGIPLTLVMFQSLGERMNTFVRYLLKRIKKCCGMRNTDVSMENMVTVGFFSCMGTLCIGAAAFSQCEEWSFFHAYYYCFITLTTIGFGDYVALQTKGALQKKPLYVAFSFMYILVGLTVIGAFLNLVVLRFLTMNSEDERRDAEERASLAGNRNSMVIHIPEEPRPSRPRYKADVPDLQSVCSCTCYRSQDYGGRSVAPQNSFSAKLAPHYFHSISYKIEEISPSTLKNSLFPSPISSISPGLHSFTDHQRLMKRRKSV
hERG rescue: hERG rescue from dofetilide block, primary screen, cell-based, CHO-hERG, FluxOR thallium flux, dofetilide IC70. dofetilide IC70 present. activation (rescue from dofetilide block), less the hit threshold, % at 10 µM. Voltage-gated inwardly rectifying potassium channel KCNH2 (Homo sapiens), Q12809. AID 1511, 2009. 310,000 compounds, 0.51% hits;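 active means activation above the mean of controls blocked by dofetilide plus 5 SD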;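 further: thallium influx through hERG after potassium depolarization seen as dye fluorescence rise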
KCNQ1 pot: potentiators or activators of KCNQ1 channel, primary screen, cell-based, thallium flux, high-throughput | Potassium voltage-gated channel subfamily KQT member 1 (Homo sapiens), P51787 | AID 2648, 2010 | CHO-K1 KCNQ1, thallium flux FluxOR fluorescence; hits give high values | B-score at 10 µM | 310,000 compounds, 0.35% hits;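 active means fluorescence ratio B-score, a plate-corrected score, at least three library SD, with initial intensity B-score within 5 SD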
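Material: CHO-K1 cells stably expressing KCNQ1. Medium: assay buffer for compound exposure, DMSO matched across wells. Reagent: K+/Tl+ depolarizing stimulus. Compound dosing: single-concentration screen. Times: 37 °C overnight plating, 90-min dark dye load, 20-min compound pretreatment. Technique: FluxOR Tl+ flux fluorescence.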
KCNQ1 inh: inhibitors of human KCNQ1 channel, primary screen, cell-based, thallium flux, high-throughput. B-score at 10 µM. 310,000 compounds, 1.3% hits. CHO-K1 KCNQ1, FluxOR thallium flux fluorescence; hits give high values. Potassium voltage-gated channel subfamily KQT member 1 (Homo sapiens), P51787;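 active means compounds whose thallium flux B-score, printed positive for inhibition, exceeds three library SD while starting fluorescence stays within three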;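 further: channel opened by potassium depolarization with thallium stimulus after 20 min compound exposure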
KCNK3 block: human KCNK3 channel inhibitors, primary screen, CHO cells, FluxOR thallium flux, B-score | Potassium channel subfamily K member 3 (Homo sapiens), O14649 | FluxOR fluorescence; hits give low values | B-score at 10 µM | 340,000 compounds, 0.84% hits | AID 602410, 2012;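 active means B-score under library mean minus 4 SD, starting fluorescence ratio at most library mean plus 5 SD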;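 further: more negative B-score means stronger inhibition of thallium flux through KCNK3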
Target sequence (O14649 whole entry, looked up): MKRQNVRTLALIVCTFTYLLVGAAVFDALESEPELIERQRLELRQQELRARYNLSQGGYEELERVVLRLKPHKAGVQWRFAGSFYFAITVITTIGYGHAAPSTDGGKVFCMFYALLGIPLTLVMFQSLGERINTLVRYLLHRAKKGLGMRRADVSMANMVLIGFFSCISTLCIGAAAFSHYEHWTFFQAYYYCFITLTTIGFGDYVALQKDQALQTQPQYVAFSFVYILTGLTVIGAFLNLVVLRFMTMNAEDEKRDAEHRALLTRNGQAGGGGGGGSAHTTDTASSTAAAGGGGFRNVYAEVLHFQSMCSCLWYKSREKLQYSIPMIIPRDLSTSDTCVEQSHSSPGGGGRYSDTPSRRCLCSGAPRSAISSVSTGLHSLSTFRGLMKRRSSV
KCNK9 block conf: KCNK9 potassium channel inhibitors, confirmation, HEK293 cells, thallium flux, duplicate; shares compounds with KCNK9 block; FluxOR thallium flux fluorescence; inhibition, % at 10 µM; 4,900 compounds, 43% hits;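 active means thallium signal inhibited by more than 5 SD of the compound-free buffer control wells, on both duplicate plates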
Kir21 sel: mouse Kir2.1 channel inhibition, confirmation, selectivity assay for KCNK9 modulator project, cell-based, HEK293, thallium flux. shares compounds with KCNK9 block. Kir2.1 cells, FluxOR thallium flux fluorescence. inhibition, % at 10 µM. 4,900 compounds, 4% hits;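 active means thallium signal drop more than 5 SD beyond the mean of the no-compound control wells, seen in both duplicate plates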;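 further: signal is fluorescence rise after thallium addition divided by baseline fluorescence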
HEK293 Tl ctr: thallium flux in non-induced HEK293 cells, confirmation, counter-screen for KCNK9 inhibitor project, cell-based, second counter screen, non-induced KCNK9-HEK293 | inhibition, % at 10 µM | FluxOR thallium flux | AID 492997, 2010 | 4,900 compounds, 40% hits | shares compounds with KCNK9 block;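 active means thallium signal drop beyond 5 SD of the untreated control mean, on both duplicate plates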
Large screens that a line does not name were inactive (follow-up assays come after a bar, where shown).

CC(NC(=O)CN1C(=O)NC2(CCc3ccccc32)C1=O)c1ccccc1 (stereo not given)	none (no result: Kir21 inh, KCNK9 block, hERG rescue, KCNQ1 pot, KCNQ1 inh)
Cc1c(C#N)c2ccccc2n1CC(=O)O	none
CCCCC[C@H]1CN(Cc2ccccc2)C(=O)[C@@H]1CC(=O)NCc1ccc(OC)cc1	none | KCNK9 block conf inactive | Kir21 sel inactive | HEK293 Tl ctr 28.5%
Nc1nc(SCc2ccc(Cl)cc2Cl)n[nH]1	none
O=S(=O)(c1cc(Cl)ccc1Cl)N1CCCCC1	none
N#C/C(=C\c1ccc(Sc2ccccc2)o1)c1nc2ccccc2[nH]1	none
CCOC(=O)c1c(-c2ccccc2)csc1NC(=O)c1ccc(S(=O)(=O)N2CC(C)OC(C)C2)cc1 (stereo not given)	none
CCOC(=O)C1=C(C)N=C2SC(C)C(=O)N2C1c1ccc(OC(C)=O)c(OCC)c1 (stereo not given)	none (no result: KCNK3 block)
C=CCn1c(SCC2CCCCO2)nc2sc(CC)cc2c1=O (stereo not given)	none | KCNK9 block conf inactive | Kir21 sel inactive | HEK293 Tl ctr 33.5%
Cc1cc(C)c2nc(Cl)c(CN(Cc3ccco3)C(=O)Nc3ccccc3C)cc2c1	none | KCNK9 block conf inactive | Kir21 sel inactive | HEK293 Tl ctr inactive
O=C(CSc1nnc(NC(=O)c2c(F)cccc2Cl)s1)Nc1ccccc1F	none
CCCn1c(/C=C/c2ccccc2)nc2ccccc21	none
O=C(CSc1nnc(NC(=O)C2CC2)s1)Nc1ccc2c(c1)OCCO2	none
CCn1cc(C(=O)N2CCCC(CO)(Cc3ccccc3C)C2)cn1 (stereo not given)	none
CCOC(=O)c1c(C)[nH]c(C(C)=NNC(=O)c2cccs2)c1C	none (no result: Kir21 inh, KCNK9 block, hERG rescue, KCNQ1 pot, KCNQ1 inh)
CCCN1CCN(S(=O)(=O)c2ccc3c(c2)CCC(=O)N3)CC1	none (no result: Kir21 inh, KCNK9 block, hERG rescue, KCNQ1 pot, KCNQ1 inh)
CCN(CC)S(=O)(=O)c1cc(NC(=O)C(C)N(C)CC(=O)Nc2c(C)cccc2C)ccc1C (stereo not given)	KCNK9 block -10 | KCNK9 block conf 52% | Kir21 sel inactive | HEK293 Tl ctr 36%
O=C(COc1ccc(C(=O)c2ccccc2)cc1)NCc1ccc(F)cc1	none
CCOC(=O)Cc1cnc(NC(=O)CSc2nc(C)cc(C)n2)s1	none | KCNK9 block conf inactive | Kir21 sel inactive | HEK293 Tl ctr inactive
COc1ccc(NC(=O)CSc2nnc3n2CCCCC3)cc1S(=O)(=O)N1CCOCC1	none (no result: Kir21 inh, KCNK9 block, hERG rescue, KCNQ1 pot, KCNQ1 inh)
CCCCOc1ccc(/C=N/NC(=O)c2csc(C)c2C)cc1	none | KCNK9 block conf inactive | Kir21 sel inactive | HEK293 Tl ctr inactive
O=C(CC1SC(N2CCCC2)=NC1=O)Nc1ccc(C(=O)NCCOc2ccccc2F)cc1 (stereo not given)	none (no result: Kir21 inh, KCNK9 block, hERG rescue, KCNQ1 pot, KCNQ1 inh)
COc1cc(OC)c2c(-c3cccc(-c4ccc(F)c(Cl)c4)c3)cc(=O)oc2c1	none (no result: Kir21 inh, KCNK9 block, hERG rescue, KCNQ1 pot, KCNQ1 inh)
COc1cccc(CN(C)CC(=O)NCc2ccc(F)cc2)c1OC	none
Cc1cc(C)nc(N=Nc2c(O)n(Cc3ccc(Cl)cc3)c3ccccc23)n1	KCNK9 block -18 | KCNK9 block conf 72% | Kir21 sel inactive | HEK293 Tl ctr 26%
COc1ccccc1C/C(N)=N/OC(=O)COc1ccccc1C	none | KCNK9 block conf inactive | Kir21 sel inactive | HEK293 Tl ctr inactive
Cc1ccc(S(=O)(=O)Nc2ccc(N3CCOCC3)cc2)cc1C	none
c1ccc(COc2ccc(CNCc3cccnc3)cc2)cc1	none
O=C(Nc1ccccc1-c1nnc(SCc2ccccc2)o1)c1ccccc1	none | KCNK9 block conf inactive | Kir21 sel inactive | HEK293 Tl ctr inactive
CSc1nc(C(=O)N2CCCC(C(=O)c3ccc(Cl)cc3)C2)cs1 (stereo not given)	none | KCNK9 block conf inactive | Kir21 sel inactive | HEK293 Tl ctr inactive
COc1ccc(NC2CCCN(C(=O)CCc3cccc(Cl)c3)C2)cc1 (stereo not given)	Kir21 inh -4.21 | KCNK9 block conf inactive | Kir21 sel inactive | HEK293 Tl ctr inactive
COc1ccc(Br)cc1CNC(=O)C1CCCN(S(=O)(=O)N2CC(C)CC(C)C2)C1 (stereo not given)	KCNK9 block -8.5 | KCNK9 block conf inactive | Kir21 sel inactive | HEK293 Tl ctr inactive
COc1ccc(Cl)cc1Nc1nc(-c2sc(NC(=O)CC(C)C)nc2C)cs1	KCNK9 block -13 | KCNK9 block conf 41% | Kir21 sel inactive | HEK293 Tl ctr 34%
CC1CN(S(=O)(=O)c2cccc(C(=O)N(CCc3ccccc3)Cc3ccccc3)c2)CC(C)O1 (stereo not given)	none | KCNK9 block conf inactive | Kir21 sel inactive | HEK293 Tl ctr inactive
COc1ccc(OC)c(NC(=O)CSCc2cnn(-c3ccccc3)c2-n2cccc2)c1	Kir21 inh -4.3 | KCNK9 block conf inactive | Kir21 sel inactive | HEK293 Tl ctr 29%
CN1OC[C@@H]2CN(C(=O)CCc3ccccc3)[C@H](c3cccc(Oc4ccccc4)c3)C[C@@H]21	none (no result: Kir21 inh, KCNK9 block, hERG rescue, KCNQ1 pot, KCNQ1 inh)
Cc1ccsc1C(=O)N1CCN(c2ccccn2)CC1	KCNK9 block -8.1 | KCNK9 block conf inactive | Kir21 sel inactive | HEK293 Tl ctr inactive
Cc1ccc(OCCNC(=O)c2ccc3ccccc3n2)cc1	none | KCNK9 block conf inactive | Kir21 sel inactive | HEK293 Tl ctr inactive
CC(C(=O)N1CCCc2ccccc21)N1CCN(S(=O)(=O)c2ccccc2F)CC1 (stereo not given)	none | KCNK9 block conf inactive | Kir21 sel inactive | HEK293 Tl ctr inactive
CC(C)Cc1ccc(C(C)C(=O)OCC(=O)c2c[nH]c3ccccc23)cc1 (stereo not given)	KCNK9 block -10 | KCNK9 block conf 24% | Kir21 sel inactive | HEK293 Tl ctr 42%
